Data as given in ChEMBL document CHEMBL3868616, “Synthesis and biological evaluation of hesperetin derivatives as agents inducing apoptosis” (2017).
The source made the active and inactive calls. The calls are words filed in the database; no cut-off is given here.

Experiments:
[1] = Anticlonogenic activity in human HCT116 cells after 6 days by crystal violet staining based assay; type: functional; conditions: HCT-116, 144 h
How it was run: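 HCT116 colon cancer cells, long-term clonogenic survival assay. Compound exposure for six days at 0, 5, 10 and 20 µM (results section also lists 40 µM). Colonies stained with 0.1% crystal violet and quantified by densitometry. GI50 computed from the concentration–response data.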

[2] = Cytotoxicity against human HCT116 cells assessed as decrease in cell viability at 80 uM after 24 hrs by CCK-8 assay; type: functional, HCT-116
How it was run: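 HCT116 cells seeded at 5 × 10^3 per well and treated 24 h at 10, 20, 40, 80 and 100 µM. Viability read with CCK-8 as absorbance at 450 nm. Compared with vehicle by one-way ANOVA followed by Sidak's multiple comparisons test.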

HCT-116 [3] = assay: Induction of apoptosis in human HCT116 cells assessed as viable cells at 50 uM after 24 hrs by FITC-annexin V/propidium iodide staining based fluorescence assay (reference value: 90%); type: functional; conditions: HCT-116, 24 h, read-out: Activity
HCT-116 [4] = assay: Induction of apoptosis in human HCT116 cells assessed as early apoptotic cells at 50 uM after 24 hrs by FITC-annexin V/propidium iodide staining based fluorescence assay (reference value: 6%); type: functional
HCT-116 [5] = assay: Induction of apoptosis in human HCT116 cells assessed as late apoptotic cells at 50 uM after 24 hrs by FITC-annexin V/propidium iodide staining based fluorescence assay (reference value: 3%); type: functional
HCT-116 [6] = assay: Induction of apoptosis in human HCT116 cells assessed as necrotic cells at 50 uM after 24 hrs by FITC-annexin V/propidium iodide staining based fluorescence assay (reference value: 2%); type: functional
HCT-116 [7] = assay: Induction of apoptosis in human HCT116 cells assessed as increase in caspase-9 cleavage at 50 uM by immuno blot analysis; type: functional, cell-based; conditions: TDE = time-dependent effect
How it was run: (§1)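 HCT116 cells exposed to 50 µM for 0, 12 and 24 h. Total cell lysates immunoblotted with antibodies against cleaved caspase-9, cleaved caspase-3 and PARP.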

HCT-116 [8] = assay: Induction of apoptosis in human HCT116 cells assessed as increase in caspase-3 cleavage at 50 uM by immuno blot analysis; type: functional, cell-based; conditions: TDE = time-dependent effect; how it was run: as §1
HCT-116 [9] = assay: Induction of apoptosis in human HCT116 cells assessed as increase in PARP cleavage at 50 uM measured up to 24 hrs by immuno blot analysis; type: functional, cell-based; how it was run: as §1
[10] = target: Mitogen-activated protein kinase 8 (Homo sapiens) (UniProt P45983); assay: Increase in JNK1 phosphorylation at Thr183/Tyr185 residues in human HCT116 cells at 50 to 200 uM measured up to 1 hr by Western blot analysis; type: cell-based; conditions: HCT-116
How it was run: (§2)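 HCT116 cells exposed to 0, 50, 100 or 200 µM for 1 and 12 h. Whole-cell lysates immunoblotted with an antibody specific for phospho-JNK1/2 (Thr183/Tyr185), with GAPDH as the internal loading control.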

[11] = target: Mitogen-activated protein kinase 9 (Homo sapiens) (UniProt P45984); assay: Increase in JNK2 phosphorylation at Thr183/Tyr185 residues in human HCT116 cells at 50 to 200 uM measured up to 1 hr by Western blot analysis; type: cell-based; conditions: HCT-116; how it was run: as §2
[12] = target: Mitogen-activated protein kinase 8 (Homo sapiens) (UniProt P45983); assay: Increase in JNK1 phosphorylation at Thr183/Tyr185 residues in human HCT116 cells at 50 to 200 uM measured up to 12 hrs by Western blot analysis; type: cell-based; conditions: HCT-116; how it was run: as §2
[13] = target: Mitogen-activated protein kinase 9 (Homo sapiens) (UniProt P45984); assay: Increase in JNK2 phosphorylation at Thr183/Tyr185 residues in human HCT116 cells at 50 to 200 uM measured up to 12 hrs by Western blot analysis; type: cell-based; conditions: HCT-116; how it was run: as §2
[14] = target: Mitogen-activated protein kinase 8 (Homo sapiens) (UniProt P45983); assay: Increase in JNK1 phosphorylation at Thr183/Tyr185 residues in human HCT116 cells at 50 to 200 uM after 12 hrs by Western blot analysis; type: cell-based; conditions: HCT-116; how it was run: as §2
[15] = target: Mitogen-activated protein kinase 9 (Homo sapiens) (UniProt P45984); assay: Increase in JNK2 phosphorylation at Thr183/Tyr185 residues in human HCT116 cells at 50 to 200 uM after 12 hrs by Western blot analysis; type: cell-based; conditions: HCT-116; how it was run: as §2

Chain of Mitogen-activated protein kinase 9 (Homo sapiens) (P45984 whole entry, looked up): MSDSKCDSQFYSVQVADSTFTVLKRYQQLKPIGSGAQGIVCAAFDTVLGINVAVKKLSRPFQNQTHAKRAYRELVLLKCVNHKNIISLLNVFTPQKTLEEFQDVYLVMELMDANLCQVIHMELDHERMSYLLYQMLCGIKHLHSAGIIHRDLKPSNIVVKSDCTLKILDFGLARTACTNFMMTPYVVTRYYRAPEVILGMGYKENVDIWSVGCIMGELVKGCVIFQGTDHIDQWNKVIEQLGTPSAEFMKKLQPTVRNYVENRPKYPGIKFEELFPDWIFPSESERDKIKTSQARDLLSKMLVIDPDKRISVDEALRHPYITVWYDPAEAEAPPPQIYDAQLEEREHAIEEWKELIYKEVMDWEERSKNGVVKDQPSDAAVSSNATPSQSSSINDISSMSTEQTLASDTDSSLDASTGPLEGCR
Chain of Mitogen-activated protein kinase 8 (Homo sapiens) (P45983 whole entry): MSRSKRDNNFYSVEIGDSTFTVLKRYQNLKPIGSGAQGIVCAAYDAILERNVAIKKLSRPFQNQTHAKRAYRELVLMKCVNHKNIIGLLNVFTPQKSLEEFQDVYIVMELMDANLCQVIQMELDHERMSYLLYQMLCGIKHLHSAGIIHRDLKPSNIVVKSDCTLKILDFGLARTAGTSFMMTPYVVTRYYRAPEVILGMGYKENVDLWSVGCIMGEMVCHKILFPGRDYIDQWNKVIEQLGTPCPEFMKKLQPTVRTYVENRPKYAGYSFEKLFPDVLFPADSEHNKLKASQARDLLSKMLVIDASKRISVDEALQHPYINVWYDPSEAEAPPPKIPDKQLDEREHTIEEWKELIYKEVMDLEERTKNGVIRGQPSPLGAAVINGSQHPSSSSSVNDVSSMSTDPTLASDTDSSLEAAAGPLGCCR

COc1ccc(C(=O)Oc2cc(O)c3c(c2)O[C@H](c2ccc(OC)c(OC(=O)c4ccc(OC)cc4)c2)CC3=O)cc1
GI50 [1]: 35.7 µM

COc1ccc([C@@H]2CC(=O)c3c(O)cc(OC(=O)c4ccc(C)cc4)cc3O2)cc1OC(=O)c1ccc(C)cc1
GI50 [1]: 71.7 µM

CCCC(=O)Oc1cc(O)c2c(c1)O[C@H](c1ccc(OC)c(O)c1)CC2=O
GI50 [1]: 12 µM
Activity [2]: 50%
viability at 50 µM (HCT-116 [3]): 55%
Activity (HCT-116 [4]): 39%
Activity (HCT-116 [5]): 5%
Activity (HCT-116 [6]): 0%
Activity (HCT-116 [7]): Tde
Activity (HCT-116 [8]): Tde
Activity (HCT-116 [9]): Active
Activity [10]: Active
Activity [11]: Active
Activity [12]: Active
Activity [13]: Active

C/C=C/C(=O)Oc1cc(O)c2c(c1)O[C@H](c1ccc(OC)c(O)c1)CC2=O
GI50 [1]: 16.9 µM

COc1ccc([C@@H]2CC(=O)c3c(O)cc(OC(=O)/C=C/c4ccccc4)cc3O2)cc1OC(=O)/C=C/c1ccccc1
GI50 [1]: 21 µM

COc1ccc([C@@H]2CC(=O)c3c(O)cc(OC(=O)C(C)(C)C)cc3O2)cc1O
GI50 [1]: 31.5 µM

CCCC(=O)Oc1cc(O)c2c(c1)O[C@H](c1ccc(OC)c(OC(=O)CCC)c1)CC2=O
GI50 [1]: 13.2 µM

COc1ccc([C@@H]2CC(=O)c3c(O)cc(OC(=O)c4ccccc4)cc3O2)cc1OC(=O)c1ccccc1
GI50 [1]: 46 µM

COc1ccc([C@@H]2CC(=O)c3c(O)cc(OC(=O)c4ccccc4C)cc3O2)cc1O
GI50 [1]: 22.9 µM

COc1ccc([C@@H]2CC(=O)c3c(O)cc(OC(=O)c4ccccc4C)cc3O2)cc1OC(=O)c1ccccc1C
GI50 [1]: 48.7 µM

COc1ccc([C@@H]2CC(=O)c3c(O)cc(O)cc3O2)cc1O [HESPERETIN]
GI50 [1]: 36.1 µM
Activity [2]: 15%
viability at 50 µM (HCT-116 [3]): 88%
Activity (HCT-116 [4]): 9%
Activity (HCT-116 [5]): 2%
Activity (HCT-116 [6]): 0%
Activity [14]: Active
Activity [15]: Active

COc1ccc([C@@H]2CC(=O)c3c(O)cc(OC(=O)c4ccccc4)cc3O2)cc1O
GI50 [1]: 16.5 µM

COc1ccc([C@@H]2CC(=O)c3c(O)cc(OC(=O)Cc4ccccc4)cc3O2)cc1OC(=O)Cc1ccccc1
GI50 [1]: 63.9 µM
